# Hep lipid drop: modulators of hepatic lipid droplet formation; AML12 mouse hepatocytes, oleate lipid droplets, BODIPY imaging; inhibition, % at 6.5 µM; actives 0.4% (n = 240,000); AID 1656;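 active = lipid droplet intensity inhibited by at least 50%, with more than 500 cells counted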
#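 Material: mouse AML12 hepatocyte cell line, fixed after treatment; Timing: compound with oleate, overnight; Technique: high-content imaging of BODIPY-stained droplets and DAPI nuclei; Probe or stimulus: oleate, 100 µM final; Dosing: compound at 6.5 µM only.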
# NS3 helicase inh: inhibitors of Hepatitis C virus NS3 helicase; actives 0.56% (n = 290,000); inhibition, % at 10.9 µM; NS3 helicase DNA unwinding, Cy5 molecular beacon fluorescence;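 active = inhibition above the mean of all tested compounds plus 3 SD, set per campaign, cut at about 35% in these data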
#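 Assay system – hepatitis C virus NS3 helicase domain fragment enzyme · Buffer or medium – MOPS pH 6.5, MgCl2, DTT, Tween20, BSA · Reagent – Cy5/quencher beacon DNA duplex and ATP to start · Compound – single 10.9 µM dose · Timing – 1 h at 25 °C · Technique – Cy5 beacon fluorescence read at start and 1 h · Measure – % inhibition of unwinding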
# HSP90 refold inh: HSP90 refolding inhibition in rabbit reticulocyte lysate | luciferase refolding luminescence, 3 h | inhibition, % at 5.6 µM | actives 0.91% (n = 290,000) | AID 1789;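 active = inhibition above the screen-wide mean plus 3 SD, computed separately per campaign, cut at about 16% in these data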;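 also: inhibitors lower the luminescence because luciferase stays unfolded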
# HSF1 inh: HSF1 inhibition | NIH3T3-HGL HSE-luciferase, MG132-induced, luminescence 8 h; active compounds read low | activity change, negative = inhibition, % at 7.5 µM (by protocol) | actives 0.77% (n = 300,000);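 active = more than half of replicate wells show activity change below -50%, luminescence cut by over half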;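 also: luciferase reports HSF-1 transcriptional activity via heat shock element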
# HSF-1 act: increases HSF-1 driven luciferase reporter signal | NIH3T3-HGL HSF-1 luciferase reporter, MG132, 8 h; 100% = twice DMSO control signal | activation, % at 9 µM | actives 1.7% (n = 300,000) | AID 504408;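 active = mean replicate activation of at least 50% with a set share of replicates each reaching 50%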
# Numbers stand for hits; . = inactive; / = no result given. Hits are enriched below; roughly 3.8% of the tested compounds scored in any of these assays.
SMILES,Hep lipid drop,NS3 helicase inh,HSP90 refold inh,HSF1 inh,HSF-1 act
COC(=O)c1cn(NC(=O)C2CCC(C)CC2)c(=O)c2ccccc12 (stereo not drawn),/,.,.,.,81
C=C(C)Cn1c(NCCC)nc2c1c(=O)n(C)c(=O)n2C,.,.,.,-53.4,.
COc1ccc(C2C3=C(CCCC3=O)Nc3nc(-c4cc(OC)c(OC)c(OC)c4)nn32)cc1OC (stereo not drawn),.,.,.,.,.
N#CC(=C1N=c2ccccc2=N1)c1c(O)[nH]c2ccccc12,.,.,.,/,/
COC(=O)[C@H](CCSC)NC(=O)Nc1cccc(C)c1C,.,.,.,.,96
COc1ccc(NC(=O)c2cccc(OS(=O)(=O)N(C)C)c2)cc1,.,.,.,.,54
CC(=C/c1ccccc1)/C=N/NC(=O)c1ccccn1,.,.,17,.,.
COc1ccccc1CNCC(c1ccccc1)c1ccccc1,.,.,.,.,61
O=C(Nc1nc(-c2ccc3c(c2)OCCO3)cs1)C1CCCC1,.,.,.,.,.
[NH-]c1ncnc2c1N=C[N+]2=CC=CCO,.,.,.,.,.
Cc1ccc(O)c(NC(=O)c2cc(-c3cccs3)on2)c1,.,.,.,.,75
CC1CCc2c(sc(NC(=O)c3nc4ncccn4n3)c2C#N)C1 (stereo not drawn),.,.,.,.,.
Clc1ccc2oc(-c3ccccc3)cc(=NCCCN3CCOCC3)c2c1,.,.,.,/,/
O=Nc1c(O)c2ccccc2c2ccccc12,/,/,/,.,.
COc1ccc2cc3c(N)nn(C(=O)c4ccccc4[N+](=O)[O-])c3nc2c1,.,.,.,-53,.
COC(=O)c1ccc(NC(=O)Nc2ccccc2F)cc1,.,.,.,.,70
COC(=O)c1ccc(N(CC(=O)NC2CCCCC2)C(=O)CNC(=O)c2ccco2)cc1,.,.,.,.,71
COC(=O)[C@H](CCSC)NC(=O)c1cccnc1SC,.,.,.,.,.
CC(C)c1nc(SCC(=O)Nc2ccc([N+](=O)[O-])cc2Br)n[nH]1,.,.,.,.,.
CC(Oc1ccc(Cl)cc1Cl)c1nc(-c2ccccn2)no1 (stereo not drawn),.,.,.,.,76.0
CCOC(=O)c1ccccc1NC(=O)COC(=O)C(CCSC)NC(=O)COc1ccccc1 (stereo not drawn),/,/,/,.,.
CCOC(=O)c1ccc(NC(=S)Nc2ccc3[nH]c(=O)[nH]c3c2)cc1,.,.,.,.,.
Cc1ccc(NC(=O)COC(=O)[C@H](C)N2C(=O)C3CC=CCC3C2=O)cc1S(=O)(=O)N(C)C (stereo partly drawn),.,.,.,.,68
COc1ccc(NC(=O)/C(=C\c2ccc(F)cc2)NC(=O)c2ccco2)cc1,.,.,.,.,.
CC(OC(=O)c1cccc(-n2cnnn2)c1)C(=O)Nc1ccc(F)cc1Cl (stereo not drawn),/,/,/,.,.
SMILES,Hep lipid drop,NS3 helicase inh,HSP90 refold inh,HSF1 inh,HSF-1 act
Cn1cc([N+](=O)[O-])c(C(=O)Nc2nccs2)n1,.,.,.,.,76.8
CCOC(=O)N1CCC(NC(=O)CSCc2nc(-c3ccc(OCC)cc3)oc2C)CC1,.,.,.,.,.
CCOC(=O)c1sc(NC(=O)CCN2CCCCCC2)c(C(=O)OCC)c1C,.,.,.,.,193
O=C1N/C(=C/c2ccc(N3CCOCC3)o2)C(=O)N1c1cccc(Cl)c1,.,.,.,.,125
CCc1ccc2[nH]c(=O)c(CN(Cc3ccco3)C(=S)NCC3CCCO3)cc2c1 (stereo not drawn),.,.,.,.,.
COc1cc(C(=O)Oc2ccccc2/C=N/NC(=O)c2ccc(C)cc2)cc(OC)c1OC,/,.,.,.,66
COc1ccccc1CCC(=O)Nc1ccc2c(c1)CN(Cc1ccc(C)o1)CC2,.,.,.,.,.
CC(C)N1C(=O)S/C(=C\c2ccc(-c3ccc(Cl)c(C(=O)O)c3)o2)C1=O,.,.,.,.,.
CCc1ccc(C(=O)NNC(=O)CN2C(=O)NC(CC)(c3ccccc3)C2=O)cc1 (stereo not drawn),/,/,/,.,.
O=C(c1ccc2nccnc2c1)N1CCCC(Nc2ccc(F)c(F)c2)C1 (stereo not drawn),.,.,.,.,59
CCOC(=O)N1CCC(N2C(=O)c3ccccc3C2Nc2ccc(S(=O)(=O)N3CCCCC3)cc2)CC1 (stereo not drawn),.,.,.,.,.
O=C(N/N=C/C(Br)=C/c1ccccc1)c1cccnc1,.,.,.,.,82
COc1ccc(CCNC(=O)c2ccc(-c3cccc([N+](=O)[O-])c3)o2)cc1OC,.,.,.,.,.
COc1ccc2oc(=O)c(C(C)=O)cc2c1,.,.,.,.,.
Cc1ccc(CNC(=O)c2ccc(N3CCC4(CC3)CC(c3ccccc3)=NO4)c([N+](=O)[O-])c2)cc1,.,.,.,.,.
COc1ccc(CN=Cc2c(O)[nH]c3ccccc23)cc1,.,.,.,.,.
O=c1c2ccccc2oc2ccc(C#CC3(O)CCCCC3)cc12,/,/,/,-86,.
CSc1ccccc1NC(=O)C1=COCCO1,.,.,.,.,.
O=C(COC(=O)CNC(=O)c1ccc(-c2ccccc2)cc1)NCc1ccco1,.,.,.,.,.
CCNC(=S)N(Cc1ccco1)Cc1cc2cc3c(cc2[nH]c1=O)OCCO3,.,.,.,.,62
Clc1ccc2nc(N3CCCCC3)sc2c1,.,.,.,.,56
CCc1ccc(NC(=O)CSCc2ccc(C(=O)O)cc2)cc1,.,.,.,.,.
CC(C)NC(=O)c1ccc(N(Cc2ccccc2)S(C)(=O)=O)cc1,.,.,.,.,.
C/C(=N\NC(=O)c1cccc(N/N=C(\C)c2cc(O)ccc2O)c1)c1cc(O)ccc1O,.,.,.,.,64
CCN(CC)c1ccc(/C=C2/SC(=O)N(C(C)C)C2=O)o1,.,.,.,.,209
SMILES,Hep lipid drop,NS3 helicase inh,HSP90 refold inh,HSF1 inh,HSF-1 act
O=c1cc(NCCO)c2ccccc2o1,/,.,.,.,.
CC(C)(C)c1cc(S(=O)(=O)CCc2ccncc2)cc(C(C)(C)C)c1F,.,.,.,.,.
CCCCNC(=O)c1onc(CSc2cccc(Cl)c2)c1C(=O)O,/,.,.,-68.5,.
CCSc1nnc(NC(=O)C(Cc2ccccc2)n2cccc2)s1 (stereo not drawn),/,.,.,-75,.
Oc1c(CN2CCCCC2)cc(Br)c2cccnc12,/,.,.,-60,.
COc1ccc(/C=N/NC(=O)CN2CCCc3ccccc32)c(OC)c1,.,.,.,.,.
CC1CN=C(N(C(=S)Nc2ccccc2)c2cccc(C(F)(F)F)c2)S1 (stereo not drawn),.,.,.,.,.

# Screening data as filed in PubChem.
